The source of these data is ChEMBL document CHEMBL3045051 (Med Chem Res, 2011).

A word on the inhibition: it is the change of the read-out against control, counted positive when it falls. In general, IC50 refers to the concentration needed to halve the response being measured. Lower therefore signals greater potency. What is called EC50 is the concentration needed to bring the measured effect to its halfway point.

In test [1] the test system is Radical scavenging activity. Briefly: Antioxidant activity assessed as DPPH radical scavenging activity at 1 X 10^-4 M after 60 min. Type of test: functional. In short, it runs like this: (§1)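 Test compound was mixed with DPPH (0.05 and 0.1 mM) in ethanol. Absorbance at 517 nm was read after 20 and 60 min and compared with the NDGA standard, with ethanol as control. Each experiment was run at least in triplicate, and the SD of absorbance was <10% of the mean.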
(In general: DPPH is a stable violet radical that fades when it is reduced.)

Test [2] relates to Vesicular stomatitis virus. Briefly: Antiviral activity against Vesicular stomatitis virus infected Hela cells assessed as inhibition of virus-induced cytopathicity. It counts as functional, organism-based. Background: Protection from cytopathic effect is a common read-out in antiviral testing.
The subject of a further test is Vaccinia virus. Briefly: Antiviral activity against Vaccinia virus infected human HEL cells assessed as inhibition of virus-induced cytopathicity. The following applies: Orthopoxvirus vaccinia. It counts as functional, organism-based.
The test system of a further test is Sindbis virus. The experiment in a line: Antiviral activity against Sindbis virus infected Hela cells assessed as inhibition of virus-induced cytopathicity. It counts as functional, organism-based.
A further test has as its system Feline coronavirus. The experiment in a line: Antiviral activity against Feline coronavirus infected feline kidney crandell cells assessed as inhibition of virus-induced cytopathicity. It counts as functional, organism-based. An outline of the steps:
(§2)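 Confluent monolayers (feline kidney Crandell, Vero, HEL or HeLa, as named for each virus) were infected with 100 CCID50 of virus and allowed to adsorb for 1 h. Unbound virus was then removed, and cultures were incubated with test compound in serial dilutions (200, 40, 8 … µM). Cytopathicity was scored once untreated infected controls reached complete cytopathic effect.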

In test [3] the test system is Coxsackievirus B4. Briefly: Antiviral activity against Human coxsackievirus B4 infected VERO cells assessed as inhibition of virus-induced cytopathicity. Type of test: functional, organism-based. In short, it runs like this:
as §2

Test [4] deals with T1, Seed linoleate 13S-lipoxygenase-1 (Glycine max, UniProt P08170).
T1 sequence (P08170 whole entry): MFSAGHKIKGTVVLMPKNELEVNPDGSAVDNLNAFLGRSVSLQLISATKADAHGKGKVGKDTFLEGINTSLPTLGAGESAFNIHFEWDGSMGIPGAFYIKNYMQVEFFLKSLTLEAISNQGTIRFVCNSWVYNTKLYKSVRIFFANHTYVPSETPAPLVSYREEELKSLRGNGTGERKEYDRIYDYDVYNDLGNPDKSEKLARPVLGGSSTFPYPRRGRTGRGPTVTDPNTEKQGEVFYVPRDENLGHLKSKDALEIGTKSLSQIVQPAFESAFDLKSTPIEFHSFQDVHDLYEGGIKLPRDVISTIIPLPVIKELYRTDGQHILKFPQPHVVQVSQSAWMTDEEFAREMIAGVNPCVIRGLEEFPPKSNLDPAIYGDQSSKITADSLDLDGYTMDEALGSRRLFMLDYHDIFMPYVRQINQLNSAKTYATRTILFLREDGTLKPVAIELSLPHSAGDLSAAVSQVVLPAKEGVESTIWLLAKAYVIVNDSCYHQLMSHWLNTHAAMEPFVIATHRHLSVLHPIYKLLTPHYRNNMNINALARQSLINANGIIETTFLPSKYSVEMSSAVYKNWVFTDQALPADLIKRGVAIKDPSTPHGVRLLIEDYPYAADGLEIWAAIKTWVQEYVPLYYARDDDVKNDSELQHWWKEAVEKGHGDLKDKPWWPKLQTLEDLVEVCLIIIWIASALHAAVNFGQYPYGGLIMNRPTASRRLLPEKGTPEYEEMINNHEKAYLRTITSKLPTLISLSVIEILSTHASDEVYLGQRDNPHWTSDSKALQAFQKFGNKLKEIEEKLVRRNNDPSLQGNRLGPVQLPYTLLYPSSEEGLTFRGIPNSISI
The experiment in a line: Inhibition of Glycine max (soybean) lipoxygenase using sodium linoleate as substrate.

The subject of a further test is Human alphaherpesvirus 1. Briefly: Antiviral activity against […] 1 KOS infected in human HEL cells assessed as inhibition of virus-induced cytopathicity. It counts as functional, organism-based. In short, it runs like this: as §2
For a further test, the system named is Human alphaherpesvirus 2. The experiment in a line: Antiviral activity against Human herpesvirus 2 strain G infected human HEL cells assessed as inhibition of virus-induced cytopathicity. It counts as functional, organism-based. An outline of the steps: as §2
A further test deals with Human respirovirus 3. Briefly: Antiviral activity against Human parainfluenza virus 3 infected Vero cells assessed as inhibition of virus-induced cytopathicity. It counts as functional, organism-based. In short, it runs like this: as §2
Test [5] can be described thus: Antioxidant activity assessed as inhibition of AAPH-induced lipid peroxidation at 1 X 10^-4 M. Type of test: functional.
Test [6] relates to Respiratory syncytial virus. Briefly: Antiviral activity against Respiratory syncytial virus infected human HeLa cells assessed as inhibition of virus-induced cytopathicity. It counts as functional, organism-based. An outline of the steps:
as §2

The test system of test [7] is Radical scavenging activity. Briefly: Antioxidant activity assessed as DPPH radical scavenging activity at 5 X 10^-5 M after 20 min. Type of test: functional. An outline of the steps: as §1
The nature of test [8]: Antioxidant activity assessed as inhibition of AAPH-induced lipid peroxidation at 1 X 10^-5 M. Type of test: functional.
Test [9] concerns Radical scavenging activity. The experiment in a line: Antioxidant activity assessed as DPPH radical scavenging activity at 1 X 10^-4 M after 20 min. It counts as functional. In short, it runs like this:
as §1

For the next test, the system named is Influenza A virus. Briefly: Antiviral activity against Unidentified Influenza A virus (H1N2) infected MDCK cells assessed as inhibition of virus-induced cytopathicity. It counts as functional, organism-based.
The test system of the next test is Punta Toro virus. The experiment in a line: Antiviral activity against Punta Toro virus infected Hela cells assessed as inhibition of virus-induced cytopathicity. Type of test: functional, organism-based.
The test system of test [10] is Mammalian orthoreovirus 1. Briefly: Antiviral activity against Mammalian orthoreovirus 1 infected VERO cells assessed as inhibition of virus-induced cytopathicity. It counts as functional, organism-based. An outline of the steps:
as §2

Test [11] concerns the target T2, Seed linoleate 13S-lipoxygenase-1 (Glycine max) (UniProt P08170).
T2 sequence (whole entry): T1 sequence (P08170 whole entry)
The experiment in a line: Inhibition of Glycine max (soybean) lipoxygenase using sodium linoleate as substrate at 1 X 10^-4.

Test [12] relates to Radical scavenging activity. The experiment in a line: Antioxidant activity assessed as DPPH radical scavenging activity at 5 X 10^-5 M after 60 min. It counts as functional. In short, it runs like this:
as §1

The test system of test [13] is Vesicular stomatitis virus. Briefly: Antiviral activity against Vesicular stomatitis virus infected HEL cells assessed as inhibition of virus-induced cytopathicity. It counts as functional, organism-based.
Test [14] concerns Coxsackievirus B4. The experiment in a line: Antiviral activity against Human coxsackievirus B4 infected human HeLa cells assessed as inhibition of virus-induced cytopathicity. Type of test: functional, organism-based. An outline of the steps: as §2

The source made the active and inactive calls. No cut-off for these calls is given here.

For the compound `CC(C(=O)n1nnc2ccccc21)c1cccc(C(OC(=O)n2nnc3ccccc32)c2ccccc2)c1` (configuration not stated), the inhibition in test [1] is 5.4%; in [5] it was 98%; in [7] it was 2.9%; in [8], 15%; in [9], 2.5%; in test [11], 95%. The inhibition in test [12] turned out to be 3.7%. The result (in test [2]; in the test on Vaccinia virus; in the test with Sindbis virus; in the test on Feline coronavirus; in the test with Coxsackievirus B4 [3]; in the test with Human alphaherpesvirus 1) was inactive. The result (with Human alphaherpesvirus 2; in the test on Human respirovirus 3; in test [6]; with Influenza A virus; in the test on Influenza A virus (H1N1); with Punta Toro virus) was inactive. Moreover, the outcome (in [10]; in test [13]; in the test on Coxsackievirus B4 [14]) was inactive. This compound displayed a half-maximal inhibitory concentration (IC50) in [4] of 21 µM.

With `CC(C(=O)NCC1CCCCC1)c1cccc(C(OC(=O)NCC2CCCCC2)c2ccccc2)c1` (configuration not stated), the inhibition in test [1] came to 5.2%; in [5], 99.5%; in test [7], 1.7%; in test [8] it was 1.4%; in test [9], 1.6%; in [11] it was 56.6%. The inhibition in [12] was determined as 3.1%. Moreover, the outcome (in test [2]; with Vaccinia virus; in the test with Sindbis virus; in the test on Feline coronavirus; in the test with Coxsackievirus B4 [3]; with Human alphaherpesvirus 1) was inactive. Besides, the outcome (with Human alphaherpesvirus 2; in the test with Human respirovirus 3; in test [6]; in the test on Influenza A virus; with Influenza A virus (H1N1); in the test with Punta Toro virus) was inactive. The outcome (in test [10]; in test [13]; with Coxsackievirus B4 [14]) was inactive. In test [4], it took 95 µM to reach half-maximal inhibition (IC50).

Take `CC(C(=O)O)c1cccc(C(=O)c2ccccc2)c1` (configuration not stated) [KETOPROFEN]: the inhibition stood at 7.2% in [1], 6.4% in test [7], 8.1% in test [9] and 3.1% in [12]. In addition, the outcome (in [2]; in the test on Vaccinia virus; in the test on Sindbis virus; in the test on Feline coronavirus; in the test on Coxsackievirus B4 [3]; in the test with Human alphaherpesvirus 1) was inactive. The result (with Human alphaherpesvirus 2; with Human respirovirus 3; in [6]; with Influenza A virus; in the test with Influenza A virus (H1N1); in the test with Punta Toro virus) was inactive. Also, the outcome (in [10]; in [13]; in the test with Coxsackievirus B4 [14]) was inactive. This compound yielded an IC50 in test [4] of 130 µM.

Take `CC(C(=O)NCc1ccccc1)c1cccc(C(OC(=O)NCc2ccccc2)c2ccccc2)c1` (configuration not stated): the inhibition turned out to be 2.4% in test [1]; 98.4% in test [5]; 4.2% in [7]; 83.8% in [11]; 5.3% in [12]. In addition, the EC50 was found to be 3 µM in test [2], 11 µM in the test on Sindbis virus and 11 µM in the test with Punta Toro virus. For the same compound, the outcome in the test with Vaccinia virus, in the test on Feline coronavirus, in the test on Coxsackievirus B4 [3], in the test on Human alphaherpesvirus 1, in the test on Human alphaherpesvirus 2 and in the test with Human respirovirus 3 was inactive. For the same compound, the outcome (in test [6]; with Influenza A virus; with Influenza A virus (H1N1); in test [10]; in [13]; in the test with Coxsackievirus B4 [14]) was inactive. The compound also displayed an IC50 in test [4] of 32 µM. Moreover, the inhibition entry in test [8] and in test [9] was “inactive” in each case.

As to `CC(C(=O)NC1CCCC1)c1cccc(C(OC(=O)NC2CCCC2)c2ccccc2)c1` (configuration not stated), the inhibition worked out at 2.3% in test [1]; 95.2% in test [5]; 3.2% in test [7]; 69.6% in test [11]; 2.8% in test [12]. The result (in test [2]; in the test with Vaccinia virus; in the test with Sindbis virus; in the test with Feline coronavirus; in the test with Coxsackievirus B4 [3]; in the test with Human alphaherpesvirus 1) was inactive. The outcome (with Human alphaherpesvirus 2; in the test with Human respirovirus 3; in [6]; with Influenza A virus; with Influenza A virus (H1N1); with Punta Toro virus) was inactive. Moreover, the outcome (in test [10]; in test [13]; in the test on Coxsackievirus B4 [14]) was inactive. In test [4], this compound gave a half-inhibitory concentration (IC50) of 86 µM. The inhibition entry in test [8] and in test [9] was “inactive” throughout.
